Test results taken from ChEMBL document CHEMBL1152796, “Azole antimicrobial pharmacophore-based tetrazoles: synthesis and biological evaluation as potential antimicrobial and anticonvulsant agents” (Bioorg Med Chem, 2009).
≈ marks a conversion by molar mass, not a printed value. Calls of active or inactive are those of the source. The rule behind the calls is not given here.

What was measured:
Candida tropicalis = test: Antifungal activity against Candida tropicalis isolate after 72 hrs by twofold serial dilution method; assay type: functional, organism-based
Klebsiella pneumoniae [1] = test: Antibacterial activity against Klebsiella pneumoniae isolate at 1 mg/mL after 24 hrs by agar diffusion method; assay type: functional; conditions: read-out: Diameter of inhibition zone
Outline: (§1)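 Agar disc diffusion: 5 mm sterile paper discs soaked in 1 mg/mL test solution in DMSO were placed on agar seeded with the organism, in triplicate, with a DMSO-only control. Bacterial plates were incubated at 37 °C for 24 h and fungal plates for 7 days. Read-out was the average inhibition-zone diameter in mm. Fungi were clinical isolates.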

Escherichia coli [2] = test: Antibacterial activity against Escherichia coli ATCC 25922 after 24 to 48 hrs by twofold serial dilution method; assay type: functional
Outline: (§2)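 Broth microdilution in Müller–Hinton broth. DMSO stocks at 800 were diluted twofold from 400 down to 6.25. Wells received 10^6 CFU/mL bacterial suspension and were incubated at 36 °C for 24–48 h, with controls. MIC was read per well. Duplicate assays; run only for compounds giving inhibition zones ≥14 mm.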

Staphylococcus aureus [3] = test: Antibacterial activity against Staphylococcus aureus ATCC 6538 at 1 mg/mL after 24 hrs by agar diffusion method; assay type: functional; conditions: ATCC 6538, 24 h, read-out: Diameter of inhibition zone; outline: as §1
Mus musculus [4] = test: Anticonvulsant activity in Wister albino mouse assessed as protection against maximal electroshock-induced seizures at 100 mg/kg, ip administered 30 mins before metrazole challenge measured after 30 mins; assay type: functional; conditions: route intraperitoneal
Bacillus subtilis [5] = test: Antibacterial activity against Bacillus subtilis NRRL B-14819 after 24 to 48 hrs by twofold serial dilution method; assay type: functional; outline: as §2
Mus musculus [6] = test: Anticonvulsant activity in Wister albino mouse assessed as protection against subcutaneous metrazole-induced seizures at 100 mg/kg, ip administered 30 mins before metrazole challenge measured after 30 mins; assay type: functional; conditions: route intraperitoneal
Outline: (§3)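 Wistar albino mice, either sex, 25–30 g, 3 months old, in groups of six. Compounds in DMSO were given ip at 30, 100 or 300 mg/kg; vehicle-only controls. After 30 min, metrazole 100 mg/kg in DMSO was injected sc at the posterior midline. Protection meant absence of any clonic spasm lasting ≥5 s; scored as protected/tested.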

Micrococcus luteus [7] = test: Antibacterial activity against Micrococcus luteus ATCC 21881 after 24 to 48 hrs by twofold serial dilution method; assay type: functional; outline: as §2
Aspergillus niger = test: Antifungal activity against Aspergillus niger isolate after 72 hrs by twofold serial dilution method; assay type: functional, organism-based
Micrococcus luteus [8] = test: Antibacterial activity against Micrococcus luteus ATCC 21881 at 1 mg/mL after 24 hrs by agar diffusion method; assay type: functional; conditions: ATCC 21881, 24 h, read-out: Diameter of inhibition zone; outline: as §1
Pseudomonas aeruginosa [9] = test: Antibacterial activity against Pseudomonas aeruginosa ATCC 27853 after 24 to 48 hrs by twofold serial dilution method; assay type: functional; outline: as §2
Pichia kudriavzevii = test: Antifungal activity against Candida krusei isolate after 72 hrs by twofold serial dilution method; assay type: functional, organism-based
Mus musculus [10] = test: Anticonvulsant activity in Wister albino mouse assessed as protection against subcutaneous metrazole-induced seizures at 300 mg/kg, ip administered 30 mins before metrazole challenge measured after 30 mins; assay type: functional; outline: as §3
Staphylococcus aureus [11] = test: Antibacterial activity against Staphylococcus aureus ATCC 6538 after 24 to 48 hrs by twofold serial dilution method; assay type: functional; outline: as §2
Trichophyton rubrum = test: Antifungal activity against Trichophyton rubrum isolate after 72 hrs by twofold serial dilution method; assay type: functional, organism-based
Candida albicans [12] = test: Antifungal activity against Candida albicans isolate at 1 mg/mL after 7 days by twofold serial dilution method; assay type: functional; conditions: 168 h, read-out: Diameter of inhibition zone
Klebsiella pneumoniae [13] = test: Antibacterial activity against Klebsiella pneumoniae isolate after 24 to 48 hrs by twofold serial dilution method; assay type: functional; outline: as §2
Escherichia coli [14] = test: Antibacterial activity against Escherichia coli ATCC 25922 at 1 mg/mL after 24 hrs by agar diffusion method; assay type: functional; conditions: ATCC 25922, 24 h, read-out: Diameter of inhibition zone; outline: as §1
Aspergillus fumigatus [15] = test: Antifungal activity against Aspergillus fumigatus isolate at 1 mg/mL after 7 days by agar diffusion method; assay type: functional; conditions: 168 h, read-out: Diameter of inhibition zone; outline: as §1
Bacillus subtilis [16] = test: Antibacterial activity against Bacillus subtilis NRRL B-14819 at 1 mg/mL after 24 hrs by agar diffusion method; assay type: functional; conditions: read-out: Diameter of inhibition zone; outline: as §1
Pseudomonas aeruginosa [17] = test: Antibacterial activity against Pseudomonas aeruginosa ATCC 27853 at 1 mg/mL after 24 hrs by agar diffusion method; assay type: functional; conditions: ATCC 27853, 24 h, read-out: Diameter of inhibition zone; outline: as §1
Mus musculus [18] = test: Anticonvulsant activity in Wister albino mouse assessed as protection against subcutaneous metrazole-induced seizures at 30 mg/kg, ip administered 30 mins before metrazole challenge measured after 30 mins; assay type: functional; outline: as §3
Aspergillus fumigatus [19] = test: Antifungal activity against Aspergillus fumigatus isolate after 72 hrs by twofold serial dilution method; assay type: functional
Candida albicans [20] = test: Antifungal activity against Candida albicans isolate after 72 hrs by twofold serial dilution method; assay type: functional
Mus musculus [21] = test: Toxicity in Wister albino mouse assessed as death following tonic extension at 100 mg/kg, ip; assay type: organism-based; set-up: dose 100 mg/kg, route intraperitoneal; conditions: in vivo
Outline: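 Wistar albino mice of either sex (25–30 g, 3 months), six per group. Compound was dissolved in DMSO and given ip 30 min before the maximal electroshock test, with solvent-only controls. Corneas received 0.5% xylocaine; 6 Hz, 0.2-ms pulses were given for 3 s at 6–64 mA. Animals were observed 30 min after dosing, and deaths following tonic extension were recorded.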

Mus musculus [22] = test: Anticonvulsant activity in Wister albino mouse assessed as protection against maximal electroshock-induced seizures at 300 mg/kg, ip administered 30 mins before metrazole challenge measured after 30 mins; assay type: functional; conditions: route intraperitoneal

Row | Compound | MIC (Escherichia coli [2]) | MIC (Bacillus subtilis [5]) | MIC (Micrococcus luteus [7]) | MIC (Pseudomonas aeruginosa [9]) | MIC (Staphylococcus aureus [11]) | MIC (Klebsiella pneumoniae [13]) | Activity (Candida tropicalis) | zone of inhibition at 1000 µg/mL (Klebsiella pneumoniae [1]) | zone of inhibition at 1000 µg/mL (Staphylococcus aureus [3]) | Activity (Mus musculus [4]) | Activity (Mus musculus [6]) | Activity (Aspergillus niger) | zone of inhibition at 1000 µg/mL (Micrococcus luteus [8]) | Activity (Pichia kudriavzevii) | Activity (Trichophyton rubrum) | zone of inhibition at 1000 µg/mL (Candida albicans [12]) | zone of inhibition at 1000 µg/mL (Escherichia coli [14]) | zone of inhibition at 1000 µg/mL (Aspergillus fumigatus [15]) | zone of inhibition at 1000 µg/mL (Bacillus subtilis [16]) | zone of inhibition at 1000 µg/mL (Pseudomonas aeruginosa [17]) | further results
1 | O=C(COC(Cn1nnc(-c2ccccc2)n1)c1ccc(Cl)cc1)NNC(=S)Nc1ccccc1 (configuration not stated) | ≥ 200 µg/mL | 100 µg/mL (≈ 197 µM) | ≥ 200 µg/mL | ≥ 200 µg/mL | 50 µg/mL (≈ 98.4 µM) | ≥ 200 µg/mL | inactive | ≥ 14 mm | ≥ 14 mm | 67% | 80% | inactive | ≥ 14 mm | inactive | inactive | ≥ 14 mm | ≥ 14 mm | ≥ 14 mm | ≥ 14 mm | ≥ 14 mm | Activity (Mus musculus [10]): 0%; Activity (Mus musculus [18]): 0%
2 | O=C(Cn1nnc(-c2ccccc2)n1)c1ccc(Cl)cc1 |  |  |  |  |  |  |  |  |  | 0% | 0% |  |  |  |  |  |  |  |  |  | Activity (Mus musculus [21]): Toxic
3 | O=C(Cn1nnnc1Cc1ccccc1)c1ccc(Cl)cc1 |  |  |  |  |  |  |  |  |  | 50% | 50% |  |  |  |  |  |  |  |  |  | Activity (Mus musculus [10]): 0%; Activity (Mus musculus [22]): 0%; Activity (Mus musculus [18]): 0%
4 | Sc1nnc(COC(Cn2nnnc2Cc2ccccc2)c2ccc(Cl)cc2)n1-c1ccc(Cl)cc1 (configuration not stated) | 50 µg/mL (≈ 92.9 µM) | 50 µg/mL (≈ 92.9 µM) | 100 µg/mL (≈ 186 µM) | ≥ 200 µg/mL | 25 µg/mL (≈ 46.4 µM) | ≥ 200 µg/mL | inactive | ≥ 14 mm | ≥ 14 mm |  |  | inactive | ≥ 14 mm | inactive | inactive | ≥ 14 mm | ≥ 14 mm | ≥ 14 mm | ≥ 14 mm | ≥ 14 mm | MIC (Aspergillus fumigatus [19]): ≥ 200 µg/mL; MIC (Candida albicans [20]): 25 µg/mL (≈ 46.4 µM)

Now from value to molecule, other results behind:

Row | MIC (Escherichia coli [2]) | MIC (Bacillus subtilis [5]) | MIC (Micrococcus luteus [7]) | MIC (Pseudomonas aeruginosa [9]) | MIC (Staphylococcus aureus [11]) | MIC (Klebsiella pneumoniae [13]) | Compound | Activity (Candida tropicalis) | zone of inhibition at 1000 µg/mL (Klebsiella pneumoniae [1]) | zone of inhibition at 1000 µg/mL (Staphylococcus aureus [3]) | Activity (Mus musculus [4]) | Activity (Mus musculus [6]) | Activity (Aspergillus niger) | zone of inhibition at 1000 µg/mL (Micrococcus luteus [8]) | Activity (Pichia kudriavzevii) | Activity (Trichophyton rubrum) | zone of inhibition at 1000 µg/mL (Candida albicans [12]) | zone of inhibition at 1000 µg/mL (Escherichia coli [14]) | zone of inhibition at 1000 µg/mL (Aspergillus fumigatus [15]) | zone of inhibition at 1000 µg/mL (Bacillus subtilis [16]) | zone of inhibition at 1000 µg/mL (Pseudomonas aeruginosa [17]) | further results
5 | 50 µg/mL (≈ 168 µM) | ≥ 200 µg/mL | ≥ 200 µg/mL | ≥ 200 µg/mL | 50 µg/mL (≈ 168 µM) | ≥ 200 µg/mL | Clc1ccc(C2Cn3nnnc3Cc3ccccc32)cc1 (configuration not stated) | inactive | ≥ 14 mm | ≥ 14 mm | 33% | 0% | inactive | ≥ 14 mm | inactive | inactive | ≥ 14 mm | ≥ 14 mm | ≥ 14 mm | ≥ 14 mm | ≥ 14 mm | MIC (Aspergillus fumigatus [19]): 25 µg/mL (≈ 84.2 µM); MIC (Candida albicans [20]): ≥ 200 µg/mL
6 | 50 µg/mL (≈ 102 µM) | 50 µg/mL (≈ 102 µM) | ≥ 200 µg/mL | ≥ 200 µg/mL | 25 µg/mL (≈ 51.2 µM) | ≥ 200 µg/mL | Clc1ccc(C(Cn2nnnc2Cc2ccccc2)OCc2nnc(Nc3ccccc3)o2)cc1 (configuration not stated) | inactive | ≥ 14 mm | ≥ 14 mm |  |  | inactive | ≥ 14 mm | inactive | inactive | ≥ 14 mm | ≥ 14 mm | ≥ 14 mm | ≥ 14 mm | ≥ 14 mm | MIC (Aspergillus fumigatus [19]): ≥ 200 µg/mL; MIC (Candida albicans [20]): 25 µg/mL (≈ 51.2 µM)
7 | ≥ 200 µg/mL | 100 µg/mL (≈ 233 µM) | 100 µg/mL (≈ 233 µM) | ≥ 200 µg/mL | 50 µg/mL (≈ 117 µM) | ≥ 200 µg/mL | Sc1nnc(COC(Cn2nnnc2Cc2ccccc2)c2ccc(Cl)cc2)o1 (configuration not stated) | inactive | ≥ 14 mm | ≥ 14 mm |  |  | inactive | ≥ 14 mm | inactive | inactive | ≥ 14 mm | ≥ 14 mm | ≥ 14 mm | ≥ 14 mm | ≥ 14 mm | MIC (Aspergillus fumigatus [19]): ≥ 200 µg/mL; MIC (Candida albicans [20]): 100 µg/mL (≈ 233 µM)
